Compound activity: PubChem BioAssay, Broad Institute
This is a sample that favours compounds with a hit; in the whole collection about 2.7% have one here.
AF4-AF9 inh: inhibitors of human MLL-AF4/AF9 interaction. hit rate 0.47% among 350,000. P42568. AID 651704. AlphaScreen, biotin-AF4 peptide binding to FLAG-AF9. inhibition, % at 10 µM;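 active means every replicate reaching a set inhibition limit, whatever the replicate mean, cut at about 25% in these data; inconclusive means mean inhibition reaches that limit but some replicates miss it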
Target sequence (P42568 whole entry, looked up): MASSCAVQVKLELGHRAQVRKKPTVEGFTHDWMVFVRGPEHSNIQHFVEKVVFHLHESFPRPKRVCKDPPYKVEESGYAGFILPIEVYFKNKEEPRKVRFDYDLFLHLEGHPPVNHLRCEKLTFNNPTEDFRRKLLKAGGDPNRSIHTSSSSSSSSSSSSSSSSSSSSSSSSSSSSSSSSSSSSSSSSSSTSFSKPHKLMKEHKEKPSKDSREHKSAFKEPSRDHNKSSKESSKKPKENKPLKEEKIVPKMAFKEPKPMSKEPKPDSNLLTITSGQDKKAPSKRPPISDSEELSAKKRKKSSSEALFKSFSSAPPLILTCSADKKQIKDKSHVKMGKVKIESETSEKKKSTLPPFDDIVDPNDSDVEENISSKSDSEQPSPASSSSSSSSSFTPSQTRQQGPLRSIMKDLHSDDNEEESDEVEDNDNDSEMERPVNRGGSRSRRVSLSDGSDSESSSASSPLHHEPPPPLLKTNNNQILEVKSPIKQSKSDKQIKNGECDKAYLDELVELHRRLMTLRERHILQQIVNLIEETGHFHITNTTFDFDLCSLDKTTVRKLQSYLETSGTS
SIRT5 inh: sirtuin-5 (human) deacylase inhibition; Purified SirT5, succinyl-peptide AMC, trypsin-coupled fluorescence; AID 652115; inhibition, % at 15 µM; hit rate 1.1% among 330,000; in the data active means inhibition above about 15%; inconclusive means no clear call, values can overlap the other calls
S100A4 inh HTS: blocks human S100A4 binding to myosin IIA peptide. inhibition, % at 10.7 µM. hit rate 0.14% among 360,000. S100A4/TAMRA-MyoIIA peptide fluorescence polarization. AID 652163. P26447;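 active means mean inhibition of at least 70% across replicates, with every replicate also reaching that level; inconclusive means mean inhibition reaches 70% but some replicates fall short; inactive means mean inhibition below 70%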
Target sequence (P26447 whole entry, looked up): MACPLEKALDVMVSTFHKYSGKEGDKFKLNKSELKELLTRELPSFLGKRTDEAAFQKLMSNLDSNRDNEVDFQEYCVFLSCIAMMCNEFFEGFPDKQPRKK
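Test system: S100A4 monomer protein. Medium: HEPES buffer with Ca2+, pH 7.2. Reagent: fluorescent myosin IIA peptide, 5 nM. Compound dosing: single-point compound testing. Timing: 5 min between mix addition and reading. Benchmarks: DMSO neutral and TFP positive wells.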
DENV2 CPE rescue: protects cells from dengue virus 2 cytopathic effect. DENV2-infected cells, cytopathic effect rescue, plate reader. CPE inhibition, % at 9.99 µM. hit rate 1.7% among 350,000; in the data active means CPE inhibition above about 20%, passing the limit was not always enough; inconclusive means no clear call, values can overlap the other calls; tested in BHK-21 cells
CaV13 FRET inh: Disruptors of the CACNA1D IQ motif to Ca2+-dependent inactivation inhibitor domain association, primary screening, Förster resonance energy transfer in intact living … | HEK cells, CFP/YFP FRET ICDI-IQ, plate reader, 10 min; percent FRET-ratio fall versus neutral wells | inhibition, % at 12.3 µM | hit rate 0.098% among 340,000;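 active means mean replicate inhibition of at least 30% and at least 1% of replicates passing that level; inconclusive means only one of the two criteria is met; inactive means neither criterion is met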
Large screens that a line does not name were inactive; ! = not confirmed by another sample.

O=C(NCC[C@H]1CC[C@H](NC(=O)c2ccc3c(c2)OCO3)[C@@H](CO)O1)Nc1ccc(Cl)cc1	none (no result: DENV2 CPE rescue, CaV13 FRET inh)
Cc1c(C)n(CCCN(C)C)c2ncnc(Nc3ccccc3)c12	none
CC(=O)N1CC[C@@H]2[C@@H](CO)Nc3ccc(-c4cccc(F)c4)cc3[C@@H]21	DENV2 CPE rescue 29 (no result: CaV13 FRET inh)
C[C@@H]1CCCCO[C@H](CN(C)C(=O)C2CCCCC2)[C@@H](C)CN([C@@H](C)CO)C(=O)c2cc(NC(=O)Nc3ccc(F)cc3)ccc2O1	DENV2 CPE rescue 47 (no result: CaV13 FRET inh)
CCCNC(=O)N[C@H]1CC[C@H](CCn2cc(C3CCCCC3)nn2)O[C@@H]1CO	none (no result: CaV13 FRET inh)
Cc1ccc(OCCCCN2CCCCC2)c(C)c1	none
C=CCn1c(SCC(=O)c2ccc(O)c(O)c2)nnc1-c1ccc(OC)cc1	none
C[C@@H]1CCCCO[C@@H](CN(C)Cc2ccncc2)[C@@H](C)CN([C@H](C)CO)C(=O)c2cc(NS(=O)(=O)c3ccc(Cl)cc3)ccc2O1	none (no result: CaV13 FRET inh)
CC(C)C[C@@H](CN1CCC[C@@H]1CN1C(=S)NC[C@@H]1Cc1ccc(O)cc1)N1C[C@H](Cc2ccc(O)cc2)N(CC2CCCCC2)C1=S	DENV2 CPE rescue 28
CO[C@H]1CN(C)C(=O)c2ccc(NC(=O)C3CC3)cc2OC[C@@H](C)N(C(=O)c2ccccc2F)C[C@H]1C	SIRT5 inh 18 (no result: CaV13 FRET inh)
OC1CCCCC1	DENV2 CPE rescue 67 (no result: AF4-AF9 inh, SIRT5 inh, CaV13 FRET inh)
C[C@@H]1CCCCO[C@H](CN(C)S(=O)(=O)c2ccc(F)cc2)[C@H](C)CN([C@H](C)CO)C(=O)c2cc(NS(=O)(=O)c3ccc(Cl)cc3)ccc2O1	none (no result: CaV13 FRET inh)
CO[C@H]1CN(C)C(=O)c2cc(NC(=O)Nc3ccc(Cl)cc3)ccc2OC[C@H](C)N(C)C[C@@H]1C	DENV2 CPE rescue 50.1 (no result: CaV13 FRET inh)
CCCNC(=O)N1CC2(C1)[C@H](c1ccccc1)[C@H](CO)N2Cc1cccc(F)c1	SIRT5 inh 24.1 (no result: CaV13 FRET inh)
C[C@@H]1CN([C@@H](C)CO)C(=O)Cc2cc(NC(=O)Nc3ccccc3)ccc2O[C@H]1CN(C)S(=O)(=O)c1ccc(F)cc1	SIRT5 inh 17.7 (no result: CaV13 FRET inh)
Cn1c(=O)c2[nH]c(CCCCc3nc4ccccc4[nH]3)nc2n(C)c1=O	DENV2 CPE rescue 47.4
C[C@@H]1CCCCO[C@@H](CN(C)Cc2ccc(Cl)c(Cl)c2)[C@H](C)CN([C@H](C)CO)C(=O)c2cc(NC(=O)NC3CCCCC3)ccc2O1	none (no result: CaV13 FRET inh)
CC(C)(C)c1ccc(C(=O)N2[C@H](COCc3ccccc3)C=CS2(=O)=O)cc1	SIRT5 inh 20
O=C(Nc1ccc(C(F)(F)F)cc1)N1C[C@@H]2N[C@H](C1)C2c1ccc(-c2cccc(F)c2)cc1 (some centres not stated)	SIRT5 inh 15.1!, DENV2 CPE rescue inconclusive (no result: CaV13 FRET inh)
CCN1CCN(CCNC(=O)c2cc(Cl)c(NC(=O)C3=C(C)OCCS3)cc2OC)CC1	S100A4 inh HTS 126
O=C(c1ccc(NC2=NC3CS(=O)(=O)CC3S2)cc1)N1CCN(c2ccc([N+](=O)[O-])cc2)CC1 (configuration not stated)	DENV2 CPE rescue 39
Oc1ccc(C[C@H]2CNC(=S)N2CC2CCCN2C[C@H](Cc2ccc(O)cc2)N2C[C@H](Cc3ccc(O)cc3)N(CC3CCCCCC3)C2=S)cc1 (some centres not stated)	SIRT5 inh 17
C[C@H]1CCCCO[C@H](CN(C)C(=O)Cc2ccccc2)[C@@H](C)CN([C@@H](C)CO)C(=O)c2cc(NC(=O)NC3CCCCC3)ccc2O1	DENV2 CPE rescue 25.4 (no result: AF4-AF9 inh, SIRT5 inh, S100A4 inh HTS, CaV13 FRET inh)
COc1ccc(Nc2n[nH]c(N)c2C(N)=O)cc1	AF4-AF9 inh 29
Cc1ccc(S(=O)(=O)Nc2ccc3c(c2)C(=O)N([C@@H](C)CO)C[C@@H](C)[C@H](CN(C)Cc2ccc(C(=O)O)cc2)OCCCC[C@@H](C)O3)cc1	none (no result: CaV13 FRET inh)
COc1ccc(NC2c3ccccc3C(=O)N2Cc2ccco2)cc1OC (configuration not stated)	none
CC(C)c1ccc(NC(=O)CN2CCN(c3ccccn3)CC2)cc1	none
Cc1nn(-c2ccccc2)c(C)c1NC(=O)COC(=O)c1ccccc1	none
OC[C@H]1Nc2ccc(-c3ccccc3)cc2[C@@H]2[C@H]1CCN2Cc1ccccc1F	none (no result: CaV13 FRET inh)
C[C@@H]1CN([C@H](C)CO)C(=O)c2cc(C#CC3CCCCC3)cnc2O[C@H]1CN(C)C(=O)c1ccncc1	none (no result: CaV13 FRET inh)
CN(C)CC(=O)N[C@H]1CC[C@H](CCn2cc(C3CCCCC3)nn2)O[C@H]1CO	DENV2 CPE rescue 41 (no result: CaV13 FRET inh)
O=C(C[C@@H]1CC[C@H]2[C@@H](COC[C@@H](O)CN2C(=O)Nc2ccc(Cl)c(Cl)c2)O1)NC1CCC1	none (no result: CaV13 FRET inh)
C[C@H]1CN([C@@H](C)CO)C(=O)Cc2cc(NC(=O)Cc3cn(C)c4ccccc34)ccc2O[C@H]1CN(C)S(=O)(=O)c1ccccc1	none (no result: CaV13 FRET inh)
Cc1ccccc1S(=O)(=O)NCC[C@H]1CC[C@@H](NS(=O)(=O)c2ccccc2C)[C@H](CO)O1	none (no result: CaV13 FRET inh)
COc1ccccc1C1CC(=O)Oc2cc(C)c(Br)c(C)c21 (configuration not stated)	SIRT5 inh 35
Cc1ccccc1-c1cnc2c(c1)C(=O)N([C@@H](C)CO)C[C@@H](C)[C@@H](CN(C)C(=O)CC1CC1)O2	none (no result: CaV13 FRET inh)
COc1ccc(CN(C)C[C@H]2OCCCC[C@@H](C)Oc3ccc(NC(=O)Nc4ccc(C(F)(F)F)cc4)cc3C(=O)N([C@@H](C)CO)C[C@H]2C)cc1	none (no result: CaV13 FRET inh)
C[C@H](CO)N1C[C@H](C)[C@@H](CN(C)CC2CCCC2)Oc2ncc(C#Cc3cccc(F)c3)cc2C1=O	none (no result: CaV13 FRET inh)
O=C(c1ccc2c(c1)OCO2)N1CC(=O)N2[C@H](CO)[C@H](c3ccc(C#CCC4CCCC4)cc3)[C@@H]2C1	SIRT5 inh 25.7 (no result: CaV13 FRET inh)
O=S(=O)(NCC[C@H]1CC[C@H](NS(=O)(=O)c2cccc(Cl)c2)[C@H](CO)O1)c1cccc(F)c1	none (no result: CaV13 FRET inh)
N#C[C@@H]1[C@@H](c2ccc(C#CC3CC3)cc2)[C@@H](CO)N1S(=O)(=O)Cc1ccccc1	none (no result: CaV13 FRET inh)
C[C@@H]1CN([C@H](C)CO)C(=O)c2cc(/C=C/c3ccccc3)cnc2O[C@@H]1CN(C)C(=O)Cc1cccnc1	none (no result: CaV13 FRET inh)
C/C=C/c1ccc2c(c1)O[C@H](CN(C)C(=O)Nc1cc(F)ccc1F)[C@@H](C)CN([C@@H](C)CO)S2(=O)=O	none (no result: CaV13 FRET inh)
O=C(NC1CCCC1)C1c2ccccc2OCC(=O)N1Cc1ccccn1 (configuration not stated)	none
COc1ccc(S(=O)(=O)N(C)C[C@H]2OCCCC[C@H](C)Oc3ccc(NC(=O)CCCN(C)C)cc3C(=O)N([C@H](C)CO)C[C@H]2C)cc1	DENV2 CPE rescue 38 (no result: CaV13 FRET inh)
CC1=Nc2ccc(C)cc2/C1=C/c1c(N)n2c(S(=O)(=O)C(C)C)nsc2nc1=O	SIRT5 inh 19.3
Cc1ccccc1S(=O)(=O)N1CC[C@@H]2[C@H](CO)Nc3ccc(-c4cccc(C#N)c4)cc3[C@@H]21	DENV2 CPE rescue 96 (no result: AF4-AF9 inh, SIRT5 inh, S100A4 inh HTS, CaV13 FRET inh)
O=C(c1cnccn1)N1CC(=O)N2[C@@H](CO)[C@H](c3ccc(C#CC4CC4)cc3)[C@@H]2C1	SIRT5 inh 23 (no result: CaV13 FRET inh)
COc1ccc(NC(=O)N2CC(=O)N3[C@@H](CO)[C@H](c4ccc(C#CCC5CCCC5)cc4)[C@@H]3C2)cc1	DENV2 CPE rescue 22.6 (no result: CaV13 FRET inh)
COc1ccccc1-c1coc2c(CN3CCC(C)CC3)c(O)ccc2c1=O	none
O=C(c1ccccc1)N1CC(=O)N2[C@H](CO)[C@@H](c3ccc(C#Cc4ccccc4)cc3)[C@@H]2C1	DENV2 CPE rescue 20.8 (no result: CaV13 FRET inh)
CCS(=O)(=O)N1CCCCN2[C@H](C1)[C@@H](c1ccc(C#Cc3ccccc3OC)cc1)[C@@H]2CO	DENV2 CPE rescue 40 (no result: CaV13 FRET inh)
Cc1ccc(Br)cc1S(=O)(=O)Nc1cccnc1	none
